Test results published in PubChem BioAssay.
Activity calls are given as the source filed them.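 Rule for the calls, unless noted: active = viability at or under a set limit in both replicates, limit being median viability minus 3 SD (cut at about 48% in these data, passing the limit was not always enough); inconclusive = at or under the limit in just one replicate; inactive = at or above the limit in both replicates.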

Experiments:
[1] = reducers of endogenous Her2 protein level, primary screen, SKBR3 breast tumor cells, AlphaScreen, ATP viability (AID 461;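 active = Her2 level under about 52% in both replicate screens, with viability over 70% of control, limit read from the data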;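 for Her2 level: lower value means less Her2 protein in the cells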;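 for viability: percent of carrier control wells set as 100% viability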); details: 18-24 h, measured here: SKBR3 viability, ATP luminescence, at 10 µM
[2] = target: Receptor tyrosine-protein kinase erbB-2 (Homo sapiens) (UniProt P04626); test: as above; details: 18-24 h, at 10 µM, stronger effect = lower value
Receptor tyrosine-protein kinase erbB-2 (Homo sapiens), sequence (P04626 whole entry, looked up): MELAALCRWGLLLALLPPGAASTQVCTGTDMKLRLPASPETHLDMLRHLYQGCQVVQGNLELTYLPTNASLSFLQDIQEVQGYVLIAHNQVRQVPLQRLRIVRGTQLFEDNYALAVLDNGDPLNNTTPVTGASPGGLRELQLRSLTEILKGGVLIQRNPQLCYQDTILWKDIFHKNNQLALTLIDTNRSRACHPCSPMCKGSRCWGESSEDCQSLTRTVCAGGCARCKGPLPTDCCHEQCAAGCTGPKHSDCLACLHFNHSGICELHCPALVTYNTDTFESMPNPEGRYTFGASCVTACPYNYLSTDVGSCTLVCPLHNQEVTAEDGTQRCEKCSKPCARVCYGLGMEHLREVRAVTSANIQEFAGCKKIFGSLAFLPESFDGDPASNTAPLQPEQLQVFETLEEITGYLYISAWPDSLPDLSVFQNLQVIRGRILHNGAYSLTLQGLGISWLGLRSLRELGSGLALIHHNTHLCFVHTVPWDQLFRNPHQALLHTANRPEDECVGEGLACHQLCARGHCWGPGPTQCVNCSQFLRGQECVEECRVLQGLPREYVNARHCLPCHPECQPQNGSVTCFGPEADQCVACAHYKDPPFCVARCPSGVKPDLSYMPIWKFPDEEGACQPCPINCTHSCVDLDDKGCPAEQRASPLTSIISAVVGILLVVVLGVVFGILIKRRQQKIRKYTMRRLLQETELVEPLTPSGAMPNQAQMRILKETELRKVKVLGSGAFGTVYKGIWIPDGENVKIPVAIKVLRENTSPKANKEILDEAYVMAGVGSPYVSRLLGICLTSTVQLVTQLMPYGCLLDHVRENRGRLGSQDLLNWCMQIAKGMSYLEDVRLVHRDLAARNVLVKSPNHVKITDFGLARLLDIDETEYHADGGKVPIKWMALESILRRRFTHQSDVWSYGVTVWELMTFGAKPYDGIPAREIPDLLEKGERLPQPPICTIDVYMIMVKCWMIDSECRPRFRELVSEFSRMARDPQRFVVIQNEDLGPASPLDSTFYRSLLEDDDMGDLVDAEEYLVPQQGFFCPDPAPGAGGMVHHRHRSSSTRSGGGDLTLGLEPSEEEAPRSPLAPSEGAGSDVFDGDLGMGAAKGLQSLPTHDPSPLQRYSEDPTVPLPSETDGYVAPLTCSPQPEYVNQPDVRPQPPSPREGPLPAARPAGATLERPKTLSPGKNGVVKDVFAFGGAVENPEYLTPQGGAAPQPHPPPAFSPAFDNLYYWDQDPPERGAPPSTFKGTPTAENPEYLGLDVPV

[3] = SK-BR-3 cell growth inhibitors, pilot screen, 24 h, human (AID 572;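 active = viability at or below 10% of carrier control in both of two separate runs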;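 note: compound exposure lasted between 18 and 24 h rather than exactly 24 h; 100% = carrier-treated control wells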); details: SK-BR-3 viability, CellTiter-Glo luminescence, at 10 µM, stronger effect = lower value
[4] = HUVEC growth inhibition – cell-based, human, primary screen (AID 575;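 active = viability at or below 30% in both replicate assays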;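 note: 100% = median of untreated cell wells with 0.1% DMSO on each plate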); details: HUVEC proliferation, CellTiter-Glo luminescence, 72 h; at 10 µM; stronger effect = lower value
In short: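 system = HUVEC primary cells | amount = 1250 cells/well | buffer or medium = supplemented EBM, 2% fetal bovine serum | dosing = single-point 10 µM, DMSO 0.1% final | times = 72 h compound incubation | detection = CTG luminescence | read-out = % viability relative to median vehicle-well signal on each plate | control set = vehicle and MePR control wells | format = collagen-coated 384-well format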

[5] = growth inhibitors of H69AR lung tumor, primary screen, human, duplicate replicates (AID 580); details: H69AR lung tumor cells viability, ATP luminescence, 72 h; at 10 µM; stronger effect = lower value;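 note: 100% = mean luminescence of untreated wells and 0% = no signal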
[6] = reversal of MRP1-mediated doxorubicin resistance, pilot screen, H69AR cells, doxorubicin co-treatment (AID 601;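 active = viability loss from added drug above about 55%, and viability with drug at most 40%, in both replicates, limit read from the data, passing the limit was not always enough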); details: CellTiter-Glo, 72 h, at 10 µM; for differential viability (reversal): stronger effect = higher value
[7] = 384-well plate pilot, post-Golgi transport modulator project, inhibition of yeast transport mutant growth (AID 636; in the data active = inhibition above about 31%); details: absorbance 615 nm, about 18 h, stronger effect = higher value
[8] = growth suppression of yeast trafficking mutant, preliminary HTS, modulators of trafficking downstream of Golgi apparatus project, 1536-format plate, OD 615 nm (AID 637; in the data active = inhibition above about 30%); details: yeast transport mutant growth, absorbance 615 nm, 18 h; stronger effect = higher value
[9] = H69AR cells + 2 uM doxorubicin, measured here: viability with 2 uM doxorubicin, stronger effect = lower value
[10] = H69AR cells, compound alone cytotoxicity

Row | Compound | viability [1] | Her2 level [2] | viability [3] | viability [4] | viability [5] | differential viability (reversal) ([6]; H69AR cells + 2 uM doxorubicin) | viability [6, 9] | viability [6, 10] | inhibition [7] | inhibition [8]
1 | O=C(CCN1CCc2ccccc2C1)Nc1ccc2c(c1)OCO2 | 88.5% | 94% (inactive) | 88.5% (inactive) | 84.4% (inactive) | 87.1% (inactive) | -18.3% (inactive) | 105% | 87.1% | -4.4% (inactive) | 0.81% (inactive)
2 | c1ccc(-c2cn3c4c(sc3n2)CCCC4)cc1 | 89% | 76% (inactive) | 89% (inactive) | 46% (inactive) | 39.9% (active) | -25.4% (inactive) | 65.2% | 39.9% | -2.37% (inactive) | 1.27% (inactive)
3 | COc1cc(OC)cc(-c2nc3cc(C)ccc3o2)c1 | 95.5% | 70.5% (inactive) | 95.5% (inactive) | 62.8% (inactive) | 73% (inactive) | -2.79% (inactive) | 75.8% | 73% | -3.16% (inactive) | -4.52% (inactive)
4 | Oc1ccc2[nH]cnc2c1CN1CCCCC1 | 113% | 110% (inactive) | 113% (inactive) | 107% (inactive) | 99.7% (inactive) | 7.21% (inactive) | 92.5% | 99.7% | -5.39% (inactive) | 3.28% (inactive)
5 | CCN(CC)CCn1c2ccccc2c2nc(C)sc21 | 113% | 96.5% (inactive) | 113% (inactive) | 104% (inactive) | 92.6% (inactive) | -7.46% (inactive) | 100% | 92.6% | -5.32% (inactive) | -2.54% (inactive)
6 | CC1(C)Cc2noc(N)c2C(C)(C)N1OC(=O)c1ccccc1 | 107% | 132% (inactive) | 107% (inactive) | 104% (inactive) | 107% (inactive) | 21.2% (inactive) | 86.2% | 107% | 0% (inactive) | -5.4% (inactive)
7 | Cc1n[nH]c(C)c1S(=O)(=O)N1CCCCCC1 | 98% | 80% (inactive) | 98% (inactive) | 105% (inactive) | 101% (inactive) | 0.14% (inactive) | 101% | 101% | -1.58% (inactive) | -3.17% (inactive)
8 | CC(=O)N(C)C1(c2nnnn2CCOC(=O)Nc2cccc3ccccc23)CCCC1 | 119% | 85.5% (inactive) | 119% (inactive) | 83.9% (inactive) | 87.3% (inactive) | 3.21% (inactive) | 84.1% | 87.3% | -4.13% (inactive) | 5.08% (inactive)
9 | c1ccc(CNc2ncnc3ccccc23)cc1 | 86% | 87% (inactive) | 86% (inactive) | 58.2% (inactive) | 83.8% (inactive) | -13.6% (inactive) | 97.3% | 83.8% | -5% (inactive) | 3.93% (inactive)
10 | COc1ccc(-c2ccc(CCC(=O)O)n2NC(=O)c2cccs2)cc1 | 122% | 92% (inactive) | 122% (inactive) | 95.5% (inactive) | 101% (inactive) | 3% (inactive) | 98.3% | 101% | -2.76% (inactive) | 2.06% (inactive)
11 | Cn1c(=O)[nH]c(=O)c2c1nc(N1CCNCC1)n2CCOc1ccccc1 | 79.5% | 108% (inactive) | 79.5% (inactive) | 81.1% (inactive) | 82% (inactive) | -8.6% (inactive) | 90.6% | 82% | 4.32% (inactive) | 10.8% (inactive)
12 | CCS(=O)(=O)c1nc2ccccc2n1CC(=O)N1CCCCC1 | 88.5% | 82.5% (inactive) | 88.5% (inactive) | 96.7% (inactive) | 80.4% (inactive) | 3.6% (inactive) | 76.8% | 80.4% | -3.42% (inactive) | 0.79% (inactive)
13 | N#CCCNCC1(c2ccccc2)CCCC1 | 96% | 94% (inactive) | 96% (inactive) | 106% (inactive) | 102% (inactive) | 12.9% (inactive) | 89.4% | 102% | 2.97% (inactive) | -4.13% (inactive)
14 | OC(COc1ccc2ccccc2c1)CN1CCOCC1 (stereo not given) | 98.5% | 87% (inactive) | 98.5% (inactive) | 82.6% (inactive) | 81.5% (inactive) | -2.29% (inactive) | 83.8% | 81.5% | 1.56% (inactive) | 0.66% (inactive)
15 | CN(C)C(=O)N1CCCC(C(=O)NCc2ccccc2)C1 (stereo not given) | 89% | 92% (inactive) | 89% (inactive) | 102% (inactive) | 87.8% (inactive) | -18.9% (inactive) | 107% | 87.8% | 1.92% (inactive) | 4.5% (inactive)
16 | COc1ccc(-c2onc(C)c2-c2ccccc2)c(O)c1 | 99.5% | 73% (inactive) | 99.5% (inactive) | 79.6% (inactive) | 18.5% (active) | -44.4% (inactive) | 62.9% | 18.5% | -4.53% (inactive) | 0.32% (inactive)
17 | COc1ccc(OC)c(C(=O)c2nc3c(n2O)CCCCC3)c1 | 78.5% | 122% (inactive) | 78.5% (inactive) | 99.9% (inactive) | 93.2% (inactive) | -4.37% (inactive) | 97.6% | 93.2% | -5.13% (inactive) | 0.98% (inactive)
18 | Cc1ccc(S(=O)(=O)CCc2nnc(NC(=O)c3cnccn3)s2)cc1 | 97.5% | 87% (inactive) | 97.5% (inactive) | 116% (inactive) | 99.6% (inactive) | 1.94% (inactive) | 97.6% | 99.6% | -4.13% (inactive) | 3.93% (inactive)
19 | Cc1ccc(-n2ncc(C(=O)N3CCc4ccccc4C3)c2NC(=O)c2ccco2)cc1C | 94% | 92% (inactive) | 94% (inactive) | 83.6% (inactive) | 86.1% (inactive) | -3.83% (inactive) | 89.9% | 86.1% | -0.13% (inactive) | -3.44% (inactive)
20 | C=CCn1c(-c2ccc(OC)cc2)nc2ccccc21 | 118% | 99.5% (inactive) | 118% (inactive) | 110% (inactive) | 95.5% (inactive) | 4.69% (inactive) | 90.8% | 95.5% | -4.27% (inactive) | 3.71% (inactive)
21 | C=CCOC(=O)C1=C(C)OC(N)=C(C#N)C1c1ccc2c(c1)OCO2 (stereo not given) | 107% | 90.5% (inactive) | 107% (inactive) | 98.2% (inactive) | 94.5% (inactive) | 7.53% (inactive) | 86.9% | 94.5% | -4.32% (inactive) | -4.44% (inactive)
22 | Nc1nonc1N1CCCCC1 | 85.5% | 152% (inactive) | 85.5% (inactive) | 106% (inactive) | 99.1% (inactive) | 11.5% (inactive) | 87.6% | 99.1% | -3.51% (inactive) | -7.33% (inactive)
23 | COc1cc(N2C(=O)CSC23C(=O)Nc2ccccc23)cc(OC)c1OC (stereo not given) | 95.5% | 105% (inactive) | 95.5% (inactive) | 79.7% (inactive) | 95.7% (inactive) | 7.86% (inactive) | 87.8% | 95.7% | -1.97% (inactive) | -5.81% (inactive)
24 | COC(=O)C1=C(C)OC(N)=C(C#N)C1c1c(C)nn(-c2ccccc2)c1Cl (stereo not given) | 89% | 118% (inactive) | 89% (inactive) | 70.7% (inactive) | 79.7% (inactive) | -6.99% (inactive) | 86.7% | 79.7% | -0.27% (inactive) | 16.6% (inactive)
25 | O=C(CN1C(=O)c2ccccc2S1(=O)=O)NCc1ccccn1 | 94% | 92% (inactive) | 94% (inactive) | 86.1% (inactive) | 98.5% (inactive) | 0.67% (inactive) | 97.8% | 98.5% | -1.43% (inactive) | 1.11% (inactive)
26 | COc1ccc(OCC(=O)Nc2cccc3ncccc23)cc1 | 98% | 94.5% (inactive) | 98% (inactive) | 104% (inactive) | 91.4% (inactive) | 0.15% (inactive) | 91.2% | 91.4% | -3.73% (inactive) | 3.61% (inactive)
27 | CCOC(=O)C1CCN(c2c(N3CCCCCC3)c(=O)c2=O)CC1 | 97% | 100% (inactive) | 97% (inactive) | 87.9% (inactive) | 98% (inactive) | 0.92% (inactive) | 97.1% | 98% | -1.67% (inactive) | -0.33% (inactive)
28 | Cc1ccc(-c2[nH]nc3c2C(c2ccc(OC(=O)N4CCOCC4)cc2)C(C#N)=C(N)O3)cc1 (stereo not given) | 89% | 93% (inactive) | 89% (inactive) | 106% (inactive) | 85.5% (inactive) | -10.4% (inactive) | 96% | 85.5% | -5.26% (inactive) | -11.4% (inactive)
29 | CCN(CC)c1ccc(NC(=O)c2cncc(Br)c2)cc1 | 97.5% | 91% (inactive) | 97.5% (inactive) | 76.2% (inactive) | 79.9% (inactive) | -25.4% (inactive) | 105% | 79.9% | -4.47% (inactive) | 3.77% (inactive)
30 | COCCSc1ccccc1C(=O)Nc1nncs1 | 88% | 102% (inactive) | 88% (inactive) | 96.2% (inactive) | 92.5% (inactive) | 3.37% (inactive) | 89.2% | 92.5% | -4.73% (inactive) | 2.22% (inactive)
